The values that follow come from ChEMBL document CHEMBL2384985 (Bioorg Med Chem Lett, 2013).

The subject of assay [1] is Embryonic stem cell. Put plainly: Induction of cardiomyogenic activity in human embryonic stem cells assessed as cell growth at 5 uM measured on day 15 by FACS analysis. The class given is functional, cell-based.
Assay [2] has as its system Embryonic stem cell. Put plainly: Induction of cardiomyogenic activity in human embryonic stem cells assessed as cardiomyocyte yield at 5 to 100 uM measured on day 15 by FACS analysis. It is filed as functional, cell-based. An outline of the steps: (§1)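 Nkx2.5eGFP/w transgenic hESC line (eGFP driven by cardiac progenitor marker Nkx2.5). Compound present from Day 0, the day of embryoid body formation, to Day 8. On Day 15 EBs were dissociated to single cells for FACS. Nkx2.5 was read as GFP expression, and α-MHC by MF20 primary antibody with FITC-conjugated secondary.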

Assay [3] can be described thus: Reduction of cardiomyogenic activity in human embryonic stem cells assessed as cardiomyocyte yield at 5 uM measured on day 15 by FACS analysis relative to control. The class given is functional, Embryonic stem cell. An outline of the steps:
as §1

For assay [4], the system named is Embryonic stem cell. Put plainly: Induction of cardiomyogenic activity in human embryonic stem cells assessed as cardiomyocyte yield at 1 to 5 uM measured on day 15 by FACS analysis. The class given is functional, cell-based. An outline of the steps: as §1
Assay [5] has as its system Embryonic stem cell. Kind of assay: Induction of cardiomyogenic activity in human embryonic stem cells assessed as cardiomyocyte yield at 5 to 15 uM measured on day 15 by FACS analysis. It is filed as functional, cell-based. An outline of the steps:
as §1

Assay [6] has as its system Embryonic stem cell. Put plainly: (§2) Induction of cardiomyogenic activity in human embryonic stem cells assessed as cardiomyocyte yield at 5 uM measured on day 15 by FACS analysis relative to control. It is filed as functional. Put shortly:
as §1

The nature of assay [7]: as §2. The class given is functional, Embryonic stem cell. Put shortly:
as §1

The test system of assay [8] is Embryonic stem cell. Kind of assay: Induction of cardiomyogenic activity in human embryonic stem cells assessed as cardiomyocyte yield at 2 to 5 uM measured on day 15 by FACS analysis. The class given is functional, cell-based. An outline of the steps: as §1

The structures appear in SMILES notation. Activity calls are given as the source filed them. The calls are words filed in the database; no cut-off is given here.

Consider `C[S+]([O-])c1ccc(-c2nc(-c3ccc(F)cc3)c(-c3ccncc3)[nH]2)cc1` (stereo not given), for which the outcome in assay [1] was Active.

As for `C[S+]([O-])c1ccc(-c2nc(-c3ccc(F)cc3)c(C3=CCOCC3)[nH]2)cc1` (stereo not given), the result in assay [2] was inactive. Further, the Ratio in assay [3] was found to be 2.

`Cc1cccc(-c2nc(-c3c(F)cccc3F)[nH]c2-c2ccncc2)c1`: the outcome in assay [4] was inactive.

Turning to `Cc1cccc(-c2nc(-c3ccc([S+](C)[O-])cc3)[nH]c2C2=CCOCC2)c1` (stereo not given), the outcome in assay [5] was inactive. In assay [6], the outcome was Active.

Consider `Cc1cccc(-c2nc(-c3ccccc3F)[nH]c2-c2ccncc2)c1`, for which the outcome in assay [4] was inactive.

With `Cc1cccc(-c2nc(-c3ccc([S+](C)[O-])cc3)[nH]c2-c2ccncc2)c1` (stereo not given), in assay [1], the result was Active. In addition, the Ratio in assay [7] was found to be 5.

For `Cc1cccc(-c2nc(-c3ccc(O)cc3)[nH]c2-c2ccncc2)c1`, in assay [8], the result was inactive.
